# Measured values: ChEMBL document CHEMBL4715693, “Synthesis and antiviral properties of novel indole-based thiosemicarbazides and 4-thiazolidinones” (Bioorg Med Chem, 2016)
# Tests used:
# Human alphaherpesvirus 2 = test: Antiviral activity against Herpes simplex virus 2 infected in human HEL cells assessed as reduction in virus-induced cytopathic effect incubated for 3 to 6 days by light microscopic analysis; format: functional, cell-based; conditions: Human alphaherpesvirus 2, HEL
# Felid alphaherpesvirus 1 = test: Antiviral activity against Feline herpesvirus infected in cat CRFK cells assessed as reduction in virus-induced cytopathic effect incubated for 3 to 6 days by light microscopic analysis; format: functional, organism-based; conditions: Felid alphaherpesvirus 1, CRFK
# MT4 = test: Cytotoxicity against human MT4 cells assessed as reduction in cell viability incubated for 3 to 6 days by MTS assay; format: cell-based; conditions: time 3-6 day
# Procedure, shortened: (§1)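 CRFK or MT4 cells were exposed to serial compound dilutions alongside the antiviral assays for 3–6 days at 37 °C.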
# [1] = tested on: Human immunodeficiency virus 2; test: Antiviral activity against Human immunodeficiency virus 2 infected in human MT4 cells assessed as reduction in virus-induced cytopathic effect incubated for 3 to 6 days by light microscopic analysis; format: functional, organism-based; conditions: Human immunodeficiency virus 2, MT4
# Vaccinia virus = test: Antiviral activity against Vaccinia virus infected in human HEL cells assessed as reduction in virus-induced cytopathic effect incubated for 3 to 6 days by light microscopic analysis; format: functional, organism-based; conditions: Orthopoxvirus vaccinia
# Human alphaherpesvirus 1 = test: Antiviral activity against Herpes simplex virus 1 infected in human HEL cells assessed as reduction in virus-induced cytopathic effect incubated for 3 to 6 days by light microscopic analysis; format: functional, cell-based; conditions: Human alphaherpesvirus 1, HEL
# Influenza B virus = test: Antiviral activity against influenza B virus infected in dog MDCK cells assessed as reduction in virus-induced cytopathic effect incubated for 3 to 6 days by light microscopic analysis; format: functional, organism-based
# Procedure, shortened: (§2)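 MDCK cells, subconfluent, received influenza A or B virus together with serial compound dilutions. Incubated 3–6 days at 35 °C.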
# Sindbis virus = test: Antiviral activity against Sindbis virus infected in African green monkey Vero cells assessed as reduction in virus-induced cytopathic effect incubated for 3 to 6 days by light microscopic analysis; format: functional, organism-based
# Procedure, shortened: (§3)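 CPE reduction assay: virus and serial compound dilutions added together to subconfluent HeLa (vesicular stomatitis, Coxsackie B4, respiratory syncytial) or Vero (Coxsackie B4, Sindbis, Punta Toro) cultures. Incubated 3–6 days at 37 °C. […] Mean ± SEM of three independent tests.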
# [2] = tested on: Vesicular stomatitis virus; test: Antiviral activity against Vesicular stomatitis virus infected in human HeLa cells assessed as reduction in virus-induced cytopathic effect incubated for 3 to 6 days by light microscopic analysis; format: functional, organism-based
# Procedure, shortened: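 CPE reduction assay: virus and serial compound dilutions added together to subconfluent HeLa (vesicular stomatitis, Coxsackie B4, respiratory syncytial) or Vero (Coxsackie B4, Sindbis, Punta Toro) cultures. Incubated 3–6 days at 37 °C. Mean ± SEM of three independent tests.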
# Influenza A virus = test: Antiviral activity against influenza A virus infected in dog MDCK cells assessed as reduction in virus-induced cytopathic effect incubated for 3 to 6 days by light microscopic analysis; format: functional, organism-based; conditions: Influenza A virus, MDCK; procedure, shortened: as §2
# [3] = Cytotoxicity against cat CRFK cells assessed as reduction in cell viability incubated for 3 to 6 days by MTS assay; format: cell-based, Felis catus; conditions: time 3-6 day; procedure, shortened: as §1
# [4] = Cytotoxicity against human HEL cells assessed as changes in cell morphology incubated for 3 to 6 days by light microscopy; format: cell-based; conditions: time 3-6 day
# Procedure, shortened: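 Human embryonic lung fibroblasts incubated with serial compound dilutions alongside the antiviral assays, 37 °C, 3–6 days. Morphology inspected by light microscopy; minimal cytotoxic concentration taken as lowest concentration giving minimal morphological change.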
# [5] = tested on: Mammalian orthoreovirus 1; test: Antiviral activity against Mammalian orthoreovirus 1 infected in African green monkey Vero cells assessed as reduction in virus-induced cytopathic effect incubated for 3 to 6 days by light microscopic analysis; format: functional, organism-based; conditions: Mammalian orthoreovirus 1, Vero
# Punta Toro virus = test: Antiviral activity against Punta Toro virus infected in African green monkey Vero cells assessed as reduction in virus-induced cytopathic effect incubated for 3 to 6 days by light microscopic analysis; format: functional, organism-based; procedure, shortened: as §3
# Human respirovirus 3 = test: Antiviral activity against Human parainfluenza virus 3 infected in African green monkey Vero cells assessed as reduction in virus-induced cytopathic effect incubated for 3 to 6 days by light microscopic analysis; format: functional, organism-based; conditions: Human respirovirus 3, Vero
# Coxsackievirus B4 [6] = test: Antiviral activity against Human coxsackievirus B4 infected in human HeLa cells assessed as reduction in virus-induced cytopathic effect incubated for 3 to 6 days by light microscopic analysis; format: functional, organism-based; conditions: Enterovirus B; procedure, shortened: as §3
# [7] = tested on: Respiratory syncytial virus; test: Antiviral activity against Respiratory syncytial virus infected in human HeLa cells assessed as reduction in virus-induced cytopathic effect incubated for 3 to 6 days by light microscopic analysis; format: functional, organism-based; procedure, shortened: as §3
# Feline coronavirus = test: Antiviral activity against Feline coronavirus infected in cat CRFK cells assessed as reduction in virus-induced cytopathic effect incubated for 3 to 6 days by light microscopic analysis; format: functional, organism-based; conditions: Alphacoronavirus 1, CRFK
# Coxsackievirus B4 [8] = test: Antiviral activity against Human coxsackievirus B4 infected in African green monkey Vero cells assessed as reduction in virus-induced cytopathic effect incubated for 3 to 6 days by light microscopic analysis; format: functional, organism-based; conditions: Enterovirus B; procedure, shortened: as §3
# [9] = tested on: Human immunodeficiency virus 1; test: Antiviral activity against Human immunodeficiency virus 1 infected in human MT4 cells assessed as reduction in virus-induced cytopathic effect incubated for 3 to 6 days by light microscopic analysis; format: functional, organism-based; conditions: Human immunodeficiency virus 1, MT4
# [10] = Cytotoxicity against African green monkey Vero cells assessed as changes in cell morphology incubated for 3 to 6 days by light microscopy; format: cell-based; conditions: chlorocebus sabaeus, time 3-6 day
# Procedure, shortened: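 Uninfected subconfluent cells (Vero or HeLa, as named) exposed to serial compound dilutions in parallel with the CPE assays, 37 °C, 3–6 days. Cell morphology examined by light microscopy; MCC = minimal concentration causing microscopically detectable changes in morphology.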
Structure (SMILES),EC50 (Human alphaherpesvirus 2),EC50 (Felid alphaherpesvirus 1),CC50 (MT4),EC50 [1],EC50 (Vaccinia virus),EC50 (Human alphaherpesvirus 1),EC50 (Influenza B virus),EC50 (Sindbis virus),EC50 [2],EC50 (Influenza A virus),CC50 ([3]; crfk),MCC [4],EC50 [5],EC50 (Punta Toro virus),EC50 (Human respirovirus 3),EC50 (Coxsackievirus B4 [6]),EC50 [7],EC50 (Feline coronavirus),EC50 (Coxsackievirus B4 [8]),EC50 [9],further results
CCCCN1C(=O)CS/C1=N\NC(=O)c1[nH]c2ccc(F)cc2c1-c1ccccc1,> 100 µg/mL,> 100 µg/mL,>= 98 ug ml-1,> 100 µg/mL,> 100 µg/mL,> 100 µg/mL,> 100 µg/mL,> 100 µg/mL,> 100 µg/mL,> 100 µg/mL,> 100 µg/mL,> 10 µg/mL,> 100 µg/mL,> 100 µg/mL,> 100 µg/mL,> 100 µg/mL,> 100 µg/mL,> 100 µg/mL,> 100 µg/mL,> 100 µg/mL,
Cc1cn([C@H]2C[C@H](N=[N+]=[N-])[C@@H](CO)O2)c(=O)[nH]c1=O [ZIDOVUDINE],,,> 25 µg/mL,,,,,,,,,,,,,,,,,,
CN1C(=O)CS/C1=N\NC(=O)c1[nH]c2ccc(F)cc2c1-c1ccccc1,> 100 µg/mL,> 100 µg/mL,> 125 µg/mL,> 100 µg/mL,> 100 µg/mL,> 100 µg/mL,> 100 µg/mL,> 100 µg/mL,> 100 µg/mL,> 100 µg/mL,> 100 µg/mL,> 100 µg/mL,> 100 µg/mL,> 100 µg/mL,> 100 µg/mL,> 100 µg/mL,> 100 µg/mL,> 100 µg/mL,> 100 µg/mL,> 100 µg/mL,MCC [10]: 20 µg/mL
CCN1C(=O)CS/C1=N\NC(=O)c1[nH]c2ccc(F)cc2c1-c1ccccc1,> 100 µg/mL,> 100 µg/mL,> 125 µg/mL,> 100 µg/mL,> 100 µg/mL,> 100 µg/mL,> 100 µg/mL,> 100 µg/mL,> 100 µg/mL,> 100 µg/mL,> 100 µg/mL,> 100 µg/mL,> 100 µg/mL,> 100 µg/mL,> 100 µg/mL,> 100 µg/mL,> 100 µg/mL,> 100 µg/mL,> 100 µg/mL,> 100 µg/mL,MCC [10]: 20 µg/mL
C=CCN1C(=O)CS/C1=N\NC(=O)c1[nH]c2ccc(F)cc2c1-c1ccccc1,> 100 µg/mL,> 100 µg/mL,> 125 µg/mL,> 100 µg/mL,> 100 µg/mL,> 100 µg/mL,> 100 µg/mL,> 100 µg/mL,> 100 µg/mL,> 100 µg/mL,> 100 µg/mL,> 100 µg/mL,> 100 µg/mL,> 100 µg/mL,> 100 µg/mL,> 100 µg/mL,> 100 µg/mL,> 100 µg/mL,> 100 µg/mL,> 100 µg/mL,
Nc1nc2c(ncn2COC(CO)CO)c(=O)[nH]1 [GANCICLOVIR],,7.4 µM,,,> 100 µM,,,,,,,> 100 µM,,,,,,> 100 µM,,,"CC50 ([3]; CRFK cells, read-out: CC50): > 100 µM"
O=c1[nH]c(=O)n([C@H]2C[C@H](O)[C@@H](CO)O2)cc1/C=C/Br [BRIVUDINE],,,,,22 µM,,,,,,,,,,,,,,,,
CCCN1C(=O)CS/C1=N\NC(=O)c1[nH]c2ccc(F)cc2c1-c1ccccc1,> 100 µg/mL,> 100 µg/mL,> 125 µg/mL,> 100 µg/mL,> 100 µg/mL,> 100 µg/mL,> 100 µg/mL,> 100 µg/mL,> 100 µg/mL,> 100 µg/mL,> 100 µg/mL,> 100 µg/mL,> 100 µg/mL,> 100 µg/mL,> 100 µg/mL,> 100 µg/mL,> 100 µg/mL,> 100 µg/mL,> 100 µg/mL,> 100 µg/mL,
O=C(N/N=C1\SCC(=O)N1Cc1ccccc1)c1[nH]c2ccc(F)cc2c1-c1ccccc1,> 100 µg/mL,> 100 µg/mL,38 µg/mL,> 100 µg/mL,> 100 µg/mL,> 100 µg/mL,> 100 µg/mL,> 100 µg/mL,> 100 µg/mL,> 100 µg/mL,> 100 µg/mL,> 10 µg/mL,> 100 µg/mL,> 100 µg/mL,> 100 µg/mL,> 100 µg/mL,> 100 µg/mL,> 100 µg/mL,> 100 µg/mL,> 100 µg/mL,MCC [10]: ≥ 10 µg/mL
O=C(N/N=C1\SCC(=O)N1CCc1ccccc1)c1[nH]c2ccc(F)cc2c1-c1ccccc1,> 100 µg/mL,> 100 µg/mL,>= 108 ug ml-1,> 100 µg/mL,> 100 µg/mL,> 100 µg/mL,> 100 µg/mL,> 100 µg/mL,> 100 µg/mL,> 100 µg/mL,17 µg/mL,> 10 µg/mL,> 100 µg/mL,> 100 µg/mL,> 100 µg/mL,> 100 µg/mL,> 100 µg/mL,> 100 µg/mL,> 100 µg/mL,> 100 µg/mL,MCC [10]: 10 µg/mL
